Measurements taken from ChEMBL document CHEMBL1136508, “[3H]-methoxymethyl-MTEP and [3H]-methoxy-PEPy: potent and selective radioligands for the metabotropic glutamate subtype 5 (mGlu5) receptor” (Bioorg Med Chem Lett, 2003).
pIC50: −log10 of the molar value.

How the values were obtained:
[1] = Lipophilicity (Log D) was determined; assay type: physicochemical; details: octanol/water
Summary of the method: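 LogD was determined by an HPLC method.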

[2] = molecular target: T1, Metabotropic glutamate receptor 5 (Homo sapiens, UniProt P41594); test: In vitro functional potency using an automated assay employing LtK-cells stably expressing human recombinant mGlu5 receptor by measuring changes in cytosolic [Ca2+] concentration
Summary of the method: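 Ltk- cells stably expressing recombinant human mGlu5 were loaded with fura-2. Glutamate-evoked rises in cytosolic Ca2+ were read by fluorescence. Concentration–response curves used 12 concentrations in duplicate wells, from two or more separate experiments.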

[3] = molecular target: T1, Metabotropic glutamate receptor 5; test: Binding affinity towards human mGlu5 receptors expressed in LtK-cells; assay type: cell-based
[4] = molecular target: Metabotropic glutamate receptor 5 (Rattus norvegicus, UniProt P31424); test: Binding affinity towards mGlu5 receptors in rat brain membranes was evaluated; assay type: cell membranes
Summary of the method: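 Displacement of [3H]-methoxy-PEPy (specific activity 67.6 Ci/mmol) binding to rat brain membranes, incubated at room temperature (equilibrium within 60 min). Nonspecific binding was defined with an unlabelled mGlu5 antagonist as cold displacer. Concentration–response curves gave IC50 values.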

T1 sequence (P41594 whole entry): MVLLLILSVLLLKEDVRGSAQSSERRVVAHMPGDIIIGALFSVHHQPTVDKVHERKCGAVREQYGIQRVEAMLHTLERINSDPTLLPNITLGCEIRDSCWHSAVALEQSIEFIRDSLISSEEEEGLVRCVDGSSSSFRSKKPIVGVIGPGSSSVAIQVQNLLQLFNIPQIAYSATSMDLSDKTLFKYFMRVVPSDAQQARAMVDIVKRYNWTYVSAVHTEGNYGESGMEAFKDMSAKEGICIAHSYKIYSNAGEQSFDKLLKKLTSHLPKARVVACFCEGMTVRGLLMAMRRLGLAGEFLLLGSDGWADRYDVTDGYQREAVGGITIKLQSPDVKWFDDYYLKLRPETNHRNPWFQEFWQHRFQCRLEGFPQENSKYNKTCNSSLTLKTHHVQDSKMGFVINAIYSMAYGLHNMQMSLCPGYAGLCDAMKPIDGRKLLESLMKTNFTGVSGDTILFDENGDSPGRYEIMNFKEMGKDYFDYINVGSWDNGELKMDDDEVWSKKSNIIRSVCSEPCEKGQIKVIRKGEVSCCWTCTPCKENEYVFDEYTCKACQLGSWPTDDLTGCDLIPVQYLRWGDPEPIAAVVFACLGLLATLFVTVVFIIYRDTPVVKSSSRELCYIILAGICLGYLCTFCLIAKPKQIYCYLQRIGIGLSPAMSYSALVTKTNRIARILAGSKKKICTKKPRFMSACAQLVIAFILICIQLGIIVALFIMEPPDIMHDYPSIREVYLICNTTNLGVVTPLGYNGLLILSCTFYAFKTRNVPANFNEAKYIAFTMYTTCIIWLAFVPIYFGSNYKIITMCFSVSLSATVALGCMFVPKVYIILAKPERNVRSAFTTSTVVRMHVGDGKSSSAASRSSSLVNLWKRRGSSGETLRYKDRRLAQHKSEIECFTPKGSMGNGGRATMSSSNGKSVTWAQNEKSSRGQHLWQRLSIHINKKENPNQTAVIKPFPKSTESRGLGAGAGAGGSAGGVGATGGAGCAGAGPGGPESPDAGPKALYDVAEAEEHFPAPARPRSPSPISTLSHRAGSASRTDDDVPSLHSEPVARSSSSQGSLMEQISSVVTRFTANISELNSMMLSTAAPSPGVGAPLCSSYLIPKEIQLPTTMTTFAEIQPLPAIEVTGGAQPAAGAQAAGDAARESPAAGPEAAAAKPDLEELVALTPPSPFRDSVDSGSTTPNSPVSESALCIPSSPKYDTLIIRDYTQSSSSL
Sequence of Metabotropic glutamate receptor 5 (Rattus norvegicus, UniProt P31424) (P31424 whole entry): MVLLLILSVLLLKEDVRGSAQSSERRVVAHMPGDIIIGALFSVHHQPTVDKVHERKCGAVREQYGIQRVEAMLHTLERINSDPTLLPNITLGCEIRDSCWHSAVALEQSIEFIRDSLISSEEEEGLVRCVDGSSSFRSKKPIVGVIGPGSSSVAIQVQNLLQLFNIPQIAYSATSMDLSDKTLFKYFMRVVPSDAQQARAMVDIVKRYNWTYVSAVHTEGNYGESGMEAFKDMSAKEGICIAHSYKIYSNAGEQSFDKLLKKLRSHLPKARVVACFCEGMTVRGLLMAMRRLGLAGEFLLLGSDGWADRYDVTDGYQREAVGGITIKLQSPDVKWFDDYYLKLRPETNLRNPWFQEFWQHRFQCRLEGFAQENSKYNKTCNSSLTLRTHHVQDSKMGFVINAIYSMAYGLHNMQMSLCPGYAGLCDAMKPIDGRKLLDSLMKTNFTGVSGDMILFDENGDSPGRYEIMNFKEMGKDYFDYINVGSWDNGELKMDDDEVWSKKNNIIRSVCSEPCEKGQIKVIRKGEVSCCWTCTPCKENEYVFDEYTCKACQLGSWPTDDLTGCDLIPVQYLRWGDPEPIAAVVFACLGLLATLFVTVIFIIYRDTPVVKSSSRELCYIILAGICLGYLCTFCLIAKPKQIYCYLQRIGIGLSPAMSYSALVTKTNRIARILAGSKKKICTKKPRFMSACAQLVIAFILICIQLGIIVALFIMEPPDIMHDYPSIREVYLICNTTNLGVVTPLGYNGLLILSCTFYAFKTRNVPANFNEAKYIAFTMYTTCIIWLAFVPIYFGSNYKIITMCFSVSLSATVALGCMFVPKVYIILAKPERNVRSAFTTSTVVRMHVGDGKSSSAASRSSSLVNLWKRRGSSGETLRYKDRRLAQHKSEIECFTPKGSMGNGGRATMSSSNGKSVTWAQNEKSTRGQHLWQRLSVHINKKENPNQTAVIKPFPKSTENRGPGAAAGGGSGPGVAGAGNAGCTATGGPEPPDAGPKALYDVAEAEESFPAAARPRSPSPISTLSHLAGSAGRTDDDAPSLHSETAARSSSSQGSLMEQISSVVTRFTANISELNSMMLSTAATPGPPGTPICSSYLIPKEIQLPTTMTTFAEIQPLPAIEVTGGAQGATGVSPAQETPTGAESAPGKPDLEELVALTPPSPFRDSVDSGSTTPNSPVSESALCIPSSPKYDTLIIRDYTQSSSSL

SMILES: Cc1cncc(C#Cc2csc(C)n2)c1
- logD [1]: 2.5

SMILES: COCc1cncc(C#Cc2ccccn2)c1
- logD [1]: 2
- pIC50 [2]: 7.72

SMILES: [3H]C([3H])([3H])OCc1cncc(C#Cc2csc(C)n2)c1
- logD [1]: 2.4
- pIC50 [3]: 7.33
- pIC50 [2]: 8.15

SMILES: [3H]C([3H])([3H])Oc1cncc(C#Cc2ccccn2)c1
- logD [1]: 2.25
- pIC50 [4]: 7.92
- pIC50 [2]: 9.00
